Counter-ions that a name gives are not always drawn. Calls of active or inactive are those of the source. The calls are words filed in the database; no cut-off is given here.
Key:
[1] = tested on: Candida albicans; experiment: Antimicrobial activity against Candida albicans ATCC 10231 at 1 ug after 24 hrs by paper disc agar diffusion method; format: functional, organism-based
[2] = tested on: Pseudomonas aeruginosa; experiment: Antimicrobial activity against Pseudomonas aeruginosa ATCC 10145 at 1 ug after 24 hrs by paper disc agar diffusion method; format: functional, organism-based
[3] = tested on: Escherichia coli; experiment: Antimicrobial activity against Escherichia coli ATCC 11775 at 1 ug after 24 hrs by paper disc agar diffusion method; format: functional, organism-based; settings: DSM 30083 = JCM 1649 = ATCC 11775
[4] = tested on: Klebsiella aerogenes; experiment: Antimicrobial activity against Enterobacter aerogenes ATCC 13048 at 1 ug after 24 hrs by paper disc agar diffusion method; format: functional, organism-based
[5] = tested on: Bacillus subtilis; experiment: Antimicrobial activity against Bacillus subtilis ATCC 6051 at 1 ug after 24 hrs by paper disc agar diffusion method; format: functional, organism-based
[6] = tested on: A549; experiment: Cytotoxicity against human A549 cells after 72 hrs by MTT assay; format: functional, cell-based; settings: A549, 72 h
In short: (§1)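 MTT viability assay on human cell lines, with values given as IC50. Lines used: gemcitabine-resistant pancreatic cancer G3K, breast adenocarcinoma MCF-7, its adriamycin-resistant subline MCF-7/Adr, triple-negative breast cancer MDA-MB-231, nontumorigenic breast epithelial MCF10A, non-small-cell lung cancer A549, and promyelocytic leukemia HL-60.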

[7] = tested on: HL-60; experiment: Cytotoxicity against human HL60 cells after 72 hrs by MTT assay; format: functional, cell-based; settings: HL-60, 72 h; in short: as §1
[8] = Cytotoxicity against human G3K cells after 72 hrs by MTT assay; format: functional, cell-based; in short: as §1
[9] = tested on: MDA-MB-231; experiment: Cytotoxicity against human MDA-MB-231 cells after 72 hrs by MTT assay; format: functional, cell-based; settings: MDA-MB-231, 72 h
[10] = tested on: MCF7; experiment: Cytotoxicity against human MCF7 cells after 72 hrs by MTT assay; format: functional, cell-based; settings: MCF7, 72 h; in short: as §1
[11] = tested on: NCI/ADR-RES; experiment: Cytotoxicity against human MCF7/ADR cells after 72 hrs by MTT assay; format: functional, cell-based; in short: as §1
[12] = tested on: MCF-10A; experiment: Cytotoxicity against human MCF10A cells after 72 hrs by MTT assay; format: functional, cell-based; in short: as §1

SMILES | Activity [1] | Activity [2] | Activity [3] | Activity [4] | Activity [5] | IC50 [6] [µM] | IC50 [7] [µM] | IC50 [8] [µM] | IC50 [9] [µM] | IC50 [10] [µM] | IC50 [11] [µM] | IC50 [12] [µM]
CO[C@@H]1O[C@@]2(OC)C[C@@](C)(O)[C@H]3C[C@@]4(C)CC[C@H]([C@@H](C)/C=C\C=C(C)C)[C@@H]4C/C=C/1[C@H]32 | inactive | inactive | inactive | inactive | inactive | 0.6 | 0.8 |  |  |  |  | 
CC(C)=C/C=C\[C@H](C)[C@H]1CC[C@]2(C)CC3=C(C(=O)C[C@H]3C)/C(C=O)=C\C[C@@H]12 |  |  |  |  |  |  |  | > 20 | 39.8 | > 40 | > 40 | 
CC(C)=C/C=C\[C@H](C)[C@H]1CC[C@]2(C)C[C@H]3[C@H]4/C(=C\C[C@@H]12)C(=O)O[C@H]4C[C@@]3(C)O | inactive | inactive | inactive | inactive | inactive | > 50 | > 50 | > 20 | > 40 | > 40 | > 40 | 
CC1=CC(=O)[C@H]2/C(C=O)=C\C[C@H]3[C@@H]([C@@H](C)/C=C\[C@@H](O)C(C)(C)O)CC[C@]3(C)C[C@H]12 |  |  |  |  |  | 33.8 | 7.2 |  |  |  |  | 
CC(C)=C/C=C\[C@H](C)[C@H]1CC[C@]2(C)C[C@@H]3C(C)=CC(=O)[C@@H]3/C(C=O)=C\C[C@@H]12 |  |  |  |  |  |  |  | 9.5 | 14.1 | 22.9 | 34.6 | > 40
CO[C@H]1C[C@H]2[C@@H]([C@@H](C)/C=C\C=C(C)C)CC[C@]2(C)C[C@H]2[C@H]3C1=CO[C@H]3C[C@@]2(C)O |  |  |  |  |  |  |  | > 20 | > 40 | > 40 | > 40 | 
CC(C)=C/C=C\[C@H](C)[C@H]1CC[C@]2(C)C[C@H]3[C@@H](C(=O)C[C@@]3(C)O)/C(C=O)=C\C[C@@H]12 | inactive | inactive | inactive | inactive | inactive |  |  | 6.8 | 4.1 | 12.8 | 26.1 | > 40
CC(C)=C/C=C\[C@H](C)[C@H]1CC[C@]2(C)C[C@H]3[C@@H]4/C(=C\C[C@@H]12)CO[C@@H]4C[C@@]3(C)O |  |  |  |  |  |  |  | > 20 | > 40 | > 40 | > 40 | 
CC(C)=C/C=C\[C@H](C)[C@H]1CC[C@]2(C)C[C@@H]3C(C)=CC(=O)[C@H]3/C(C=O)=C\C[C@@H]12 | inactive | inactive | inactive | inactive | inactive |  |  | 16.8 | 11.6 | 15.4 | 35.4 | > 40
COc1cccc2c1C(=O)c1c(O)c3c(c(O)c1C2=O)C[C@@](O)(C(=O)CO)C[C@@H]3O[C@H]1C[C@H](N)[C@H](O)[C@H](C)O1 [DOXORUBICIN HYDROCHLORIDE] |  |  |  |  |  |  |  | 45 |  | 0.1 | 2.9 | 0.2
CO[C@H]1O[C@]2(OC)C[C@@](C)(O)[C@H]3C[C@@]4(C)CC[C@H]([C@@H](C)/C=C\C=C(C)C)[C@@H]4C/C=C/1[C@@H]32 | inactive | inactive | inactive | inactive | inactive |  |  | > 20 | 21.4 | 9.4 | 7.9 | > 40
CO[C@@H]1O[C@]2(OC)C[C@@](C)(O)[C@H]3C[C@@]4(C)CC[C@H]([C@@H](C)/C=C\C=C(C)C)[C@@H]4C/C=C/1[C@@H]32 | inactive | inactive | inactive | inactive | inactive |  |  | 19.1 | 18.5 | 13.2 | 5.4 | > 40
CO[C@H]1O[C@@]2(OC)C[C@@](C)(O)[C@H]3C[C@@]4(C)CC[C@H]([C@@H](C)/C=C\C=C(C)C)[C@@H]4C/C=C/1[C@H]32 [OPHIOBOLIN O] | inactive | inactive | inactive | inactive | inactive | 2.4 | 1.7 |  |  |  |  | 
CC(C)=C/C=C\[C@H](C)[C@H]1CC[C@]2(C)C[C@H]3[C@H](C(=O)C[C@@]3(C)O)/C(C)=C\C[C@@H]12 |  |  |  |  |  | 15.1 | 7 |  |  |  |  | 
CC(C)=C/C=C\[C@H](C)[C@H]1CC[C@]2(C)C[C@H]3[C@H](C(=O)C[C@@]3(C)O)/C(C=O)=C\C[C@@H]12 |  |  |  |  |  |  |  | > 20 | 5.9 | 5.1 | 4.1 | 8.4
CC(C)=C/C=C\[C@H](C)[C@H]1CC[C@]2(C)C[C@@H]3C(C)=CC(=O)[C@H]3/C(CO)=C\C[C@@H]12 | inactive | inactive | inactive | inactive | inactive | > 50 | > 50 | 1.9 | > 20 | > 40 | > 40 | 
CC(C)=C/C=C\[C@H](C)[C@H]1CC[C@]2(C)CC3=C(C(=O)C[C@H]3C)/C(CO)=C\C[C@@H]12 |  |  |  |  |  |  |  | > 20 | > 40 | > 40 | > 40 | 
CC(C)=C/C=C\[C@H](C)[C@H]1CC[C@]2(C)C[C@H]3[C@@H]4/C(=C\C[C@@H]12)C(=O)O[C@]4(O)C[C@@]3(C)O | inactive | inactive | inactive | inactive | inactive |  |  | > 20 | > 40 | > 40 | > 40 | 

Source: ChEMBL document CHEMBL4130606, “Ophiobolins from the Mangrove Fungus Aspergillus ustus” (J Nat Prod, 2018)
